The text below walks through data of ChEMBL document CHEMBL1140384, “Synthesis and structure-activity relationships of suramin-derived P2Y11 receptor antagonists with nanomolar potency” (J Med Chem, 2005).

One may read the IC50 as the concentration that inhibits the measured activity by half. A lower IC50 goes with greater potency. As a reminder, the inhibition is the relative decrease from the control value, in per cent. The term Ki denotes a measure of affinity in units of concentration, obtained from inhibition or displacement.

One experiment has as its target T1, P2X purinoceptor 7 (Rattus norvegicus, UniProt Q64663).
T1 sequence (Q64663 whole entry): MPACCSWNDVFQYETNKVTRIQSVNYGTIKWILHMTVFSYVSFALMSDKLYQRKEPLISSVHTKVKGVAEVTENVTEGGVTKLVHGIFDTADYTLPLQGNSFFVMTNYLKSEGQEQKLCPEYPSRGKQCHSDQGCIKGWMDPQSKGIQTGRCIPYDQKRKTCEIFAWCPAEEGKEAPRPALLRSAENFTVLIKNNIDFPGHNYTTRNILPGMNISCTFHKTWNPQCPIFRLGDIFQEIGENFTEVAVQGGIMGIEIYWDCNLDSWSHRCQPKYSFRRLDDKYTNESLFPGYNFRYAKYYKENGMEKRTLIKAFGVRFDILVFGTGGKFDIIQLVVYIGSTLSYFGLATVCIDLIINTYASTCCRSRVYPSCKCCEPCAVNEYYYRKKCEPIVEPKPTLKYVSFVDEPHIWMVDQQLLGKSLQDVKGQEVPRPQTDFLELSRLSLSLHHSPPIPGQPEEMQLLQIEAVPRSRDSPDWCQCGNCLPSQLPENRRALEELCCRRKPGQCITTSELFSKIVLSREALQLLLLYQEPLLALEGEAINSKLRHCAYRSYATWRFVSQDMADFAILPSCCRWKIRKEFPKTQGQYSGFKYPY
The experiment is described as follows: Inhibitory concentration against rat P2X purinoceptor 7 expressed in Xenopus laevis oocytes. It counts as functional, cell-based, Oocyte. The gist of the method: (§1)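 Two-electrode voltage clamp on Xenopus laevis oocytes expressing recombinant rat or human P2X subtypes, recording receptor-mediated currents. IC50 values came from nonlinear least-squares Hill fits to pooled concentration-inhibition data; mean ± SEM from at least three experiments.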

The target in experiment [1] is T2, P2Y purinoceptor 11 (Homo sapiens, UniProt Q96G91).
T2 sequence (Q96G91 whole entry): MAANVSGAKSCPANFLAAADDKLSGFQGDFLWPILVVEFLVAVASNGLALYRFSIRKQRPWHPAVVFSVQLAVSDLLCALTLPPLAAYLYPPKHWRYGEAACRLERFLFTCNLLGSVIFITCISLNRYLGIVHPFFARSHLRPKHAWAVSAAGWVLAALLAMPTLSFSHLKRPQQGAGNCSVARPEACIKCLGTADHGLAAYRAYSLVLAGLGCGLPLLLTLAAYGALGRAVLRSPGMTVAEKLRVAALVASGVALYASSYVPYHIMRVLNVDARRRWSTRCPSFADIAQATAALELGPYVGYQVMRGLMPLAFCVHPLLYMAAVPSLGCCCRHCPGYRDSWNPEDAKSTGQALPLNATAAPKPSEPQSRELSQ
The experiment in a line: Inhibitory concentration against P2Y11 receptor expressed in 1321N1 astrocytoma Cells; (n=7). The gist of the method: (§2)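 Human P2Y11 stably expressed in 1321N1 astrocytoma cells (G418 selection), loaded with Oregon Green 488 BAPTA-1/AM (3 µM, 60 min, 25 °C) in Krebs-HEPES. Compound preincubated 30 min at 37 °C before injection of 1 µM ATPγS. Ca2+ fluorescence read at ex 485/em 520 nm for 30 s. IC50 from concentration-inhibition curves; independent experiments each run in triplicate.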

Another experiment deals with P2X purinoceptor 1 (Rattus norvegicus, UniProt P47824). The experiment in a line: Inhibitory concentration against rat P2X purinoceptor 1 expressed in Xenopus laevis oocytes. It counts as functional, cell-based, Oocyte. The gist of the method:
as §1

The next experiment has as its target T3, P2X purinoceptor 4 (Rattus norvegicus, UniProt P51577).
T3 sequence (P51577 whole entry): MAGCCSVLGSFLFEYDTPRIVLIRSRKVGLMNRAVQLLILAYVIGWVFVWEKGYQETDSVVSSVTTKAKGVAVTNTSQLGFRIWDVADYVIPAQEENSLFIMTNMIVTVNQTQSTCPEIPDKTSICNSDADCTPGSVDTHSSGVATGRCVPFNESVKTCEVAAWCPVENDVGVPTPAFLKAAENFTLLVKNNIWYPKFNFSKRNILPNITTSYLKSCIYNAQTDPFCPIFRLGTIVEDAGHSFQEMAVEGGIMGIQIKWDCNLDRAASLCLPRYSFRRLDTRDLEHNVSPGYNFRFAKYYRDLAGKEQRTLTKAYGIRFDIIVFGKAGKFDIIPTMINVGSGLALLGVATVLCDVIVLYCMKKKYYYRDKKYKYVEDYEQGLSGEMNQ
The experiment is described as follows: Inhibitory concentration against rat P2X purinoceptor 4 expressed in Xenopus laevis oocytes. It counts as functional, cell-based, Oocyte. The gist of the method:
as §1

Experiment [2] has as its target T4, P2Y purinoceptor 1 (Homo sapiens, UniProt P47900). The experiment in a line: Percent inhibition of agonist-induced calcium mobilization at P2Y purinoceptor 1 recombinantly expressed in human HEK293 cells at 100 uM dose. It counts as functional, cell-based. The following applies: in the assay text read “native in” for “recombinantly expressed in”. The gist of the method:
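Single 100 µM antagonist dose, preincubated 30 min at 37 °C, in a Ca2+ fluorescence assay (Oregon Green 488 BAPTA-1/AM). Agonists: 31.6 nM 2-MeSADP for native P2Y1 and 3.16 µM UTP for native P2Y2, both in HEK293 cells; 1 µM ATPγS for recombinant P2Y11 in 1321N1 cells. Response expressed as % of agonist control; mean ± SEM, n ≥ 3.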
For orientation: A change in cytosolic calcium serves as a functional read-out for many receptors and channels.

For experiment [3], the target named is T4, P2Y purinoceptor 1. The experiment in a line: Inhibitory concentration against P2Y purinoceptor 1 expressed in 1321N1 astrocytoma Cells; (n=3).
The target of experiment [4] is T2, P2Y purinoceptor 11. The experiment is described as follows: Inhibitory concentration against P2Y purinoceptor 11 expressed in 1321N1 astrocytoma cells; n=7. The experiment is classed as cell-based. The gist of the method:
as §2

The target in experiment [5] is P2X purinoceptor 4 (Rattus norvegicus) (UniProt P51577). The experiment in a line: Inhibitory concentration against rat P2X purinoceptor 4 expressed in Xenopus laevis oocytes.
The target of a further experiment is T5, P2X purinoceptor 2 (Rattus norvegicus, UniProt P49653).
T5 sequence (P49653 whole entry): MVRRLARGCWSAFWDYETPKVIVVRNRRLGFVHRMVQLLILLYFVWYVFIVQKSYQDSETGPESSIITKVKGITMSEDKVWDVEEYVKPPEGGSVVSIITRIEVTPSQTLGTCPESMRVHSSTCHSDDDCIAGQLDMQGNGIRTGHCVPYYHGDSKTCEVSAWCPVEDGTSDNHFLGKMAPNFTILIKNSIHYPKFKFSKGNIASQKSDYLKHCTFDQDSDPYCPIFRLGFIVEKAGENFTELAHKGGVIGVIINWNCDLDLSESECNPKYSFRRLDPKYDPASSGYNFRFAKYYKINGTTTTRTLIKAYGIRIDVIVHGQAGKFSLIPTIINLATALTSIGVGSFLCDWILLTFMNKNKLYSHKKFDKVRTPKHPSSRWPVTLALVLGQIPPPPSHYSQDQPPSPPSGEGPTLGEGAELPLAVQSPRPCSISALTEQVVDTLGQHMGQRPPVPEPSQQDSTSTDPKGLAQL
The experiment is described as follows: Inhibitory concentration against rat P2X purinoceptor 2 expressed in Xenopus laevis oocytes. It counts as functional, cell-based, Oocyte. Put shortly: as §1

T4 sequence (P47900 whole entry): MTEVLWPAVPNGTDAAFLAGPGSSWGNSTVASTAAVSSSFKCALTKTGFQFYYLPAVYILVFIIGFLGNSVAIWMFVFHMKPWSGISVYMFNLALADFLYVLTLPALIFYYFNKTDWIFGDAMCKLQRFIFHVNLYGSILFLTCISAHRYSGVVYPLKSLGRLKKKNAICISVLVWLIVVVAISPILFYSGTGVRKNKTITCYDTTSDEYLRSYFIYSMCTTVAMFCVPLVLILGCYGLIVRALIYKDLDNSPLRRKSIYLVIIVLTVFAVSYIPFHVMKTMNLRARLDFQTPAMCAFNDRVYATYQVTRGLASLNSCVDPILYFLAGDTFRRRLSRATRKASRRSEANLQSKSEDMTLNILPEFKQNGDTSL
Sequence of P2X purinoceptor 1 (P47824 whole entry, looked up): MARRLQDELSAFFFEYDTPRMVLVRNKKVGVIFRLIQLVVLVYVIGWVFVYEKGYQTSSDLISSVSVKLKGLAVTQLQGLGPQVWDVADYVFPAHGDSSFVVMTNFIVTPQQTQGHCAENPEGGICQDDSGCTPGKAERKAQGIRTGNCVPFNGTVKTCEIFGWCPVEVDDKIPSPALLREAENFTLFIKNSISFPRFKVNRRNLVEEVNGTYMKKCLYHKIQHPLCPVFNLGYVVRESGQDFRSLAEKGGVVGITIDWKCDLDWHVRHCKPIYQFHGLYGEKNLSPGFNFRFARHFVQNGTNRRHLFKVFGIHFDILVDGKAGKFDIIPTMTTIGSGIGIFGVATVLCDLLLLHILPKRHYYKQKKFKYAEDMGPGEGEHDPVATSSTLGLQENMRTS

`O=C(Nc1cccc(C(=O)Nc2cc(C(=O)Nc3ccc(S(=O)(=O)O)c4cc(S(=O)(=O)O)cc(S(=O)(=O)O)c34)ccc2F)c1)Nc1cccc(C(=O)Nc2cc(C(=O)Nc3ccc(S(=O)(=O)O)c4cc(S(=O)(=O)O)cc(S(=O)(=O)O)c34)ccc2F)c1`: the IC50 at P2X purinoceptor 7 was > 3.16 µM; against P2Y purinoceptor 11 [1], 0.457 µM; against P2X purinoceptor 1 it was 0.0813 µM; against P2X purinoceptor 4, > 1 µM; against P2Y purinoceptor 1 [3], 1820 µM; in experiment [5] it was > 1 µM. The compound further showed an IC50 against P2X purinoceptor 2 of 0.138 µM. Moreover, the inhibition on P2Y purinoceptor 1 [2] came to 63.3%. In addition, the inhibition constant (Ki) on P2Y purinoceptor 11 [4] was 0.0447 µM.
